Consider one compound from ChEMBL document CHEMBL4261600 (Eur J Med Chem, 2018).

A word on the AUC(0-t): it is exposure summed from dosing to a finite time, without extrapolation to infinity. As a reminder, the GI50 is the concentration at which growth is held to half of that of the control. Low readings indicate more potent growth inhibition, high ones less potent growth inhibition. As usually defined, the half-life is the time needed for the level to fall by half in the phase considered. Low readings indicate rapid decline, high ones slow decline. For orientation: MRT inf means a mean duration of stay, worked out from the concentration-time curve. In general, MRT last refers to a mean duration of stay, worked out from the concentration-time curve.

The target in data set [1] is Cyclin-dependent kinase 2 homolog (Plasmodium falciparum (isolate 3D7)) (UniProt P61075). In words: Binding affinity to wild-type Plasmodium falciparum full length PK5 (M1 to N288 residues) expressed in mammalian expression system assessed as remaining unbound target protein level at 1000 nM by Kinomescan method relative to control. The procedure, abridged: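 Single-point competition binding screen across a panel of 468 kinases and mutants, with the inhibitor at 1 μM. Binding is read out as percent of a DMSO control, and targets below 1 percent control were classed as strong binders.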

Data set [2] can be described thus: AUC (0 to t) in mouse at 10 mg/kg, po by LC-MS/MS analysis. It is filed as ADME, organism-based. As to conditions: in vivo. The procedure, abridged: (§1)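 Non-compartmental PK. Male SD rats 190-210 g, mice and beagle dogs acclimatized one week, fasted 12 h with water, split into iv and po groups (mice 48, rats 6, dogs 6). iv 3/3/2 mg/kg (mice/rats/dogs); po 10/20/10 mg/kg; vehicle DMSO in 5% glucose water. Blood at 2 or 5 to 720 min; plasma protein-precipitated with methanol, caffeine internal standard, LC-MS/MS.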

Data set [3] has as its system Phosphatidylinositol 4,5-bisphosphate 3-kinase catalytic subunit alpha isoform (Homo sapiens), P42336 [C420R]. Put plainly: Binding affinity to human partial length PIK3CA C420R mutant (R108 to N1068 residues) expressed in mammalian expression system assessed as remaining unbound target protein level at 1000 nM by Kinomescan method relative to control. The procedure, abridged:
(§2)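 KINOMEscan competition-binding profiling across the panel of 468 kinases and mutants, with inhibitor tested at 1 μM. Binding is expressed as percent of control, with DMSO as the reference control.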

A short description of data set [4]: AUC (0 to t) in Sprague-Dawley rat at 20 mg/kg, po by LC-MS/MS analysis. It is filed as ADME, organism-based. The note with it: in vivo. Summed up:
as §1

For data set [5], the target named is Serine/threonine-protein kinase 25 (Homo sapiens) (UniProt O00506). Put plainly: Binding affinity to wild-type human partial length YSK1 (V14 to H295 residues) expressed in bacterial expression system assessed as remaining unbound target protein level at 1000 nM by Kinomescan method relative to control.
Data set [6] addresses Focal adhesion kinase 1 (Homo sapiens) (UniProt Q05397). Put plainly: Binding affinity to wild-type human partial length FAK (D402 to R696 residues) expressed in bacterial expression system assessed as remaining unbound target protein level at 1000 nM by Kinomescan method relative to control.
The target in data set [7] is cGMP-dependent protein kinase 2 (Homo sapiens) (UniProt Q13237). Put plainly: Binding affinity to wild-type human partial length PRKG2 (S422 to F762 residues) expressed in mammalian expression system assessed as remaining unbound target protein level at 1000 nM by Kinomescan method relative to control.
The subject of data set [8] is Phosphatidylinositol 4,5-bisphosphate 3-kinase catalytic subunit alpha isoform (Homo sapiens), P42336 [E545A]. In words: Binding affinity to human partial length PIK3CA E545A mutant (R108 to N1068 residues) expressed in mammalian expression system assessed as remaining unbound target protein level at 1000 nM by Kinomescan method relative to control. The procedure, abridged:
as §2

The target in data set [9] is Ephrin type-A receptor 8 (Homo sapiens) (UniProt P29322). Put plainly: Binding affinity to wild-type human partial length EPHA8 (Q608 to C920 residues) expressed in bacterial expression system assessed as remaining unbound target protein level at 1000 nM by Kinomescan method relative to control.
In data set [10] the target is Platelet-derived growth factor receptor beta (Homo sapiens) (UniProt P09619). In words: Binding affinity to wild-type human partial length PDGFRB (V582 to Y1009 residues) expressed in bacterial expression system assessed as remaining unbound target protein level at 1000 nM by Kinomescan method relative to control. Summed up:
(§3)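 KINOMEscan binding panel of 468 kinases/mutants. Inhibitor was tested at a single concentration of 1 μM. Binding is reported as percent of control, defined relative to a DMSO control.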

Data set [11] deals with Cyclin-dependent kinase 16 (Homo sapiens) (UniProt Q00536). In words: Binding affinity to wild-type human partial length PCTK1 (G160 to A474 residues) expressed in mammalian expression system assessed as remaining unbound target protein level at 1000 nM by Kinomescan method relative to control. Summed up: as §3
The subject of the next data set is MV4-11. Put plainly: Antiproliferative activity against human MV4-11 cells after 72 hrs by Celltiter-Glo assay. The note with it: MV4-11, 72 h. It is filed as functional. The procedure, abridged:
(§4)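 Cells seeded at 3000/well in 96-well plates, exposed to serially diluted compound for 72 h at 37 °C, 5% CO2. Viability read by CellTiter-Glo luminescence and normalized to DMSO control. GI50 derived from curve fit, mean of three independent measurements. Culture media: DMEM/10% FBS for adherent lines; IMDM for MV4-11 and MEC-1/2; RPMI 1640 for suspension lines and CHL.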

Data set [12] is described as follows: Half life in mouse at 3 mg/kg, iv by LC-MS/MS analysis. It is filed as ADME, organism-based. The note with it: in vivo.
Data set [13] is described as follows: Half life in beagle dog at 2 mg/kg, iv by LC-MS/MS analysis. It is filed as ADME, organism-based, Canis lupus familiaris. The note with it: in vivo.
In data set [14] the target is Serine/threonine-protein kinase pim-1 (Homo sapiens) (UniProt P11309). Put plainly: Binding affinity to wild-type human partial length PIM1 (A15 to K313 residues) expressed in bacterial expression system assessed as remaining unbound target protein level at 1000 nM by Kinomescan method relative to control.
Data set [15] relates to Tyrosine-protein kinase ABL1 (Homo sapiens), P00519 [E255K]. Put plainly: Binding affinity to human phosphorylated ABL1 E255K mutant (S229 to K512 residues) expressed in mammalian expression system assessed as remaining unbound target protein level at 1000 nM by Kinomescan method relative to control. Summed up: as §2
A short description of data set [16]: Antiproliferative activity against Chinese hamster CHL cells after 72 hrs by Celltiter-Glo assay. The note with it: Cricetulus griseus. Background: In ATP-based viability assays light output follows the ATP content of the culture.
Data set [17] has as its target Fibroblast growth factor receptor 1 (Homo sapiens) (UniProt P11362). Put plainly: Binding affinity to wild-type human partial length FGFR1 (P357 to V669 residues) expressed in bacterial expression system assessed as remaining unbound target protein level at 1000 nM by Kinomescan method relative to control. The procedure, abridged:
as §3

A short description of data set [18]: MRT (0 to infinity) in mouse at 10 mg/kg, po by LC-MS/MS analysis. In kind it is ADME, organism-based. As to conditions: in vivo.
The target of data set [19] is Ephrin type-A receptor 6 (Homo sapiens) (UniProt Q9UF33). In words: Binding affinity to wild-type human partial length EPHA6 (Y700 to E1046 residues) expressed in bacterial expression system assessed as remaining unbound target protein level at 1000 nM by Kinomescan method relative to control.
The target in data set [20] is Cyclin-dependent kinase 3 (Homo sapiens) (UniProt Q00526). Put plainly: Binding affinity to wild-type human full length CDK3 (M1 to H305 residues) expressed in bacterial expression system assessed as remaining unbound target protein level at 1000 nM by Kinomescan method relative to control. The procedure, abridged:
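KINOMEscan competitive binding profile at 1 μM inhibitor. Remaining target binding reported as percent of DMSO control.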

The subject of another data set is Ramos. In words: Antiproliferative activity against human Ramos cells after 72 hrs by Celltiter-Glo assay. It is filed as functional. The procedure, abridged:
as §4

Data set [21] is described as follows: MRT (0 to t) in Sprague-Dawley rat at 3 mg/kg, iv by LC-MS/MS analysis. In kind it is ADME, organism-based. The note with it: in vivo.

For `COCCN[C@H]1CC[C@H](Nc2cc(-c3csc(NCC4(C#N)CCOCC4)n3)c(Cl)cn2)CC1`, the Activity in data set [1] is 100%; in data set [3], 100%; in data set [5] it was 92%; in [6] it was 84%; in data set [7], 100%; in data set [8], 100%. Also, the Activity worked out at 92% in data set [9]; 91% in data set [10]; 46% in data set [11]; 55% in data set [14]; 72% in data set [15]; 95% in data set [17]. For the same compound, the figures for the Activity in data set [19] and in data set [20] were 100% and 81%, respectively. The results for the AUC(0-t) in [2] and in data set [4] were 591 ng·h/mL and 1780 ng·h/mL, respectively. For the same compound, the GI50 in the data set on MV4-11 turned out to be 12 nM; in data set [16], 1200 nM; in the data set with Ramos, 13 nM. Further, the half-life in [12] is 103 min; in [13], 788 min. Also, the MRT inf in data set [18] worked out at 3.48 h. In addition, in [21], the MRT last amounted to 4.69 h.
